{
  "source": "ChEMBL document CHEMBL1148984",
  "about": "“Bioactive compounds from the seeds of Punica granatum (pomegranate)” (2004)",
  "key": {"[1]": {"system": "Plasma", "test": "Antioxidant activity against LDL-susceptible to oxidation in New Zealand White rabbit plasma assessed as increase in conjugated diene formation at 12.5 ug/mL after 30 mins", "assay_type": "functional, Oryctolagus cuniculus", "summary_of_the_method": "(§1)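 LDL in phosphate-buffered KCl dialysis buffer (pH 7.4), dialysed 4 h at 4 °C in the dark and diluted to 0.25 mg LDL/mL (protein by Lowry, BSA standard). Compound (final 1.25, 2.5 or 5.0 × 10-5 g/mL) or saline vehicle preincubated ~30 min at 20 °C. Oxidation started with CuSO4 (final 5.0 µmol/L), 37 °C for 4 h. A234 monitored; conjugated diene increase = (A4h − A0h)/A0h × 100%.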"}, "[2]": {"system": "Brain", "test": "Antioxidant activity against lipid peroxidation in Wistar rat brain assessed as inhibition of malondialdehyde release at 12.5 ug/mL by thiobarbituric acid method relative to control", "assay_type": "functional, tissue-based", "set-up": "scale not given: the % may be the effect or the level left", "summary_of_the_method": "(§2)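 Male Wistar rat brain homogenised fresh (10% w/v) in 50 mM phosphate buffer, pH 7.4; protein by Lowry. Aliquots incubated 30 min at 37 °C with compound (final 1.25, 2.5 or 5.0 × 10-5 g/mL) or saline vehicle. Stopped with SDS, then TBA in HCl/acetic acid, boiled 15 min. Chromogen extracted into n-butanol–pyridine (15:1); A532 read against MDA standards.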"}, "[3]": {"system": "Plasma", "test": "Antioxidant activity against LDL-susceptible to oxidation in New Zealand White rabbit plasma assessed as increase in conjugated diene formation at 50 ug/mL after 30 mins", "assay_type": "functional, Oryctolagus cuniculus", "summary_of_the_method": "as §1"}, "[4]": {"system": "Plasma", "test": "Antioxidant activity against LDL-susceptible to oxidation in New Zealand White rabbit plasma assessed as increase in conjugated diene formation at 25 ug/mL after 30 mins", "assay_type": "functional, Oryctolagus cuniculus", "summary_of_the_method": "as §1"}, "[5]": {"system": "Brain", "test": "Antioxidant activity against lipid peroxidation in Wistar rat brain assessed as inhibition of malondialdehyde release at 50 ug/mL by thiobarbituric acid method relative to control", "assay_type": "functional, tissue-based", "set-up": "scale not given: the % may be the effect or the level left", "summary_of_the_method": "as §2"}, "[6]": {"system": "Brain", "test": "Antioxidant activity against lipid peroxidation in Wistar rat brain assessed as inhibition of malondialdehyde release at 25 ug/mL by thiobarbituric acid method relative to control", "assay_type": "functional, tissue-based", "set-up": "scale not given: the % may be the effect or the level left", "summary_of_the_method": "as §2"}},
  "data": [
    {"compound": "O=C1O[C@H]([C@@H](O)CO)C(O)=C1O", "note": "[ASCORBIC ACID]", "values": [
      {"measurement": "Activity", "setting": "[1]", "value": 3.7, "unit": "%"},
      {"measurement": "Activity", "setting": "[2]", "value": 50.1, "unit": "%"}
    ]},
    {"compound": "COc1c(O)cc2c(=O)oc3c(OC)c(O)cc4c(=O)oc1c2c34", "values": [
      {"measurement": "Conjugated diene increase", "setting": "[3]", "value": 20.4, "unit": "%"},
      {"measurement": "Activity", "setting": "[4]", "value": 28.9, "unit": "%"},
      {"measurement": "Activity", "setting": "[1]", "value": 27, "unit": "%"},
      {"measurement": "Activity", "setting": "[5]", "value": 28.1, "unit": "%"},
      {"measurement": "Activity", "setting": "[2]", "value": 21.8, "unit": "%"},
      {"measurement": "Activity", "setting": "[6]", "value": 20.1, "unit": "%"}
    ]},
    {"compound": "COc1cc2c(=O)oc3c(OC)c(O)cc4c(=O)oc(c1OC)c2c34", "values": [
      {"measurement": "Conjugated diene increase", "setting": "[3]", "value": 21, "unit": "%"},
      {"measurement": "Activity", "setting": "[4]", "value": 27.2, "unit": "%"},
      {"measurement": "Activity", "setting": "[1]", "value": 29.8, "unit": "%"},
      {"measurement": "Activity", "setting": "[5]", "value": 31.1, "unit": "%"},
      {"measurement": "Activity", "setting": "[2]", "value": 18.3, "unit": "%"},
      {"measurement": "Activity", "setting": "[6]", "value": 24.6, "unit": "%"}
    ]},
    {"compound": "COc1cc(/C=C/CO[C@@H]2O[C@H](CO[C@@H]3OC[C@](O)(CO)[C@H]3O)[C@@H](O)[C@H](O)[C@H]2O)ccc1O", "values": [
      {"measurement": "Conjugated diene increase", "setting": "[3]", "value": 7.3, "unit": "%"},
      {"measurement": "Activity", "setting": "[4]", "value": 10.5, "unit": "%"},
      {"measurement": "Activity", "setting": "[1]", "value": 15.4, "unit": "%"},
      {"measurement": "Activity", "setting": "[5]", "value": 35.6, "unit": "%"},
      {"measurement": "Activity", "setting": "[2]", "value": 28.9, "unit": "%"},
      {"measurement": "Activity", "setting": "[6]", "value": 32.4, "unit": "%"}
    ]},
    {"compound": "COc1cc(/C=C/CO[C@@H]2O[C@H](CO[C@@H]3OC[C@](O)(CO)[C@H]3O)[C@@H](O)[C@H](O)[C@H]2O)cc(OC)c1O", "values": [
      {"measurement": "Conjugated diene increase", "setting": "[3]", "value": 12.2, "unit": "%"},
      {"measurement": "Activity", "setting": "[4]", "value": 14.4, "unit": "%"},
      {"measurement": "Activity", "setting": "[1]", "value": 17.6, "unit": "%"},
      {"measurement": "Activity", "setting": "[5]", "value": 32.1, "unit": "%"},
      {"measurement": "Activity", "setting": "[2]", "value": 26.5, "unit": "%"},
      {"measurement": "Activity", "setting": "[6]", "value": 29.8, "unit": "%"}
    ]}
  ]
}
